Source: PubChem (Broad Institute)
KDM4C inh – inhibitors of human demethylase GASC-1 KDM4C | Q9H3R0 | GST-KDM4C 2-372, H3K9me3 peptide, LANCE TR-FRET | inhibition, % at 12.5 µM | hit rate 0.15% among 96,000 | AID 720574;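 active = mean replicate inhibition above about 25%, with at least 55% of replicates also reaching it, limit read from the data, passing the limit was not always enough; inconclusive = only one of those two conditions met; inactive = neither condition met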
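Test system: N-terminal GST-fused human GASC-1 (KDM4C) fragment, residues 2-372; quantity: GASC-1 enzyme at 10 nM final in reaction; dosing: single dose; schedule: 30 min demethylation and 1 h detection at room temperature; signal: LANCE TR-FRET, excitation 340 nm, emissions 618 and 671 nm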
IDH1 mut inh – blocks human IDH1 R132H reductase activity. diaphorase/resazurin fluorescence, 60 min. inhibition, % at 10 µM. hit rate 0.18% among 70,000. AID 624101; in the data active = inhibition above about 34%; inconclusive = no clear call, values can overlap the other calls; inactive = below about 11%;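 note: 0% = DMSO and 100% = no enzyme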
Target sequence (O75874 whole entry R132H): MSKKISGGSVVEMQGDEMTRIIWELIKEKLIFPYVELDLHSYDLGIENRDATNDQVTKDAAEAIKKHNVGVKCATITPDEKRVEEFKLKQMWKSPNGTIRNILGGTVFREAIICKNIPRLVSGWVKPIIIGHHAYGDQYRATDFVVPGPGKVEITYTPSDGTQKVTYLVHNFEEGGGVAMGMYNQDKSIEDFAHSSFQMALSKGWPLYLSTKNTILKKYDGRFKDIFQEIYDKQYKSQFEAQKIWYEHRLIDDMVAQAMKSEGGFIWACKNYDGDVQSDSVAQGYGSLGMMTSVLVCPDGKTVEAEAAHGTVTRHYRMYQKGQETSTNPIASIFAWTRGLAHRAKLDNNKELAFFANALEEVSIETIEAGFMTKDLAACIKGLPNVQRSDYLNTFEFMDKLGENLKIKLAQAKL
T cruzi growth-1 – blocks T. cruzi growth in NIH3T3 culture; T. cruzi beta-gal in NIH3T3, GalScreen luminescence, 90 h; inhibition, % at 8.34 µM; hit rate 5.9% among 77,000; AID 624255;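 active = mean inhibition above about 93%, with at least 55% of replicates each passing it, limit read from the data, passing the limit was not always enough; inconclusive = only one of those two conditions holds; inactive = neither condition holds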
T cruzi growth-2 – blocks T. cruzi growth in NIH3T3 host cells | shares compounds with T cruzi growth-1 | T. cruzi beta-gal in NIH3T3, GalScreen luminescence, 90 h | inhibition, % at 8.35 µM | hit rate 72% among 5,600 | AID 651739;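 active = mean replicate inhibition above about 95% and at least 55% of replicates individually reaching it, limit read from the data; inconclusive = only one of the two criteria is met; inactive = neither criterion is met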
T cruzi growth-3 – inhibitors of T. cruzi proliferation. inhibition, % at 2.09 µM. hit rate 21% among 5,600. T. cruzi beta-gal in NIH3T3, GalScreen luminescence, 90 h. shares compounds with T cruzi growth-1;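 active = mean inhibition above about 95%, with at least 55% of replicates also reaching it, limit read from the data; inconclusive = meets just one of the two conditions; inactive = meets neither condition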;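 note: plate controls were neutral control median for no effect and positive control median for full effect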
3T3 cytotox – NIH/3T3 (mouse) viability loss | NIH/3T3 viability, CellTiter-Glo ATP luminescence, 90 h | shares compounds with T cruzi growth-1 | AID 651742 | hit rate 14% among 5,600 | cytotoxicity (signal decrease), % at 8.35 µM;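 active = mean signal decrease across replicates above about 35% based on untreated-well scatter, with enough replicates individually passing, limit read from the data; inconclusive = no rule stated though some were filed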;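 note: 0% = median of neutral control wells and 100% = median of positive control wells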
3T3 cytotox 2 – cytotoxicity in mouse NIH/3T3 fibroblasts. shares compounds with T cruzi growth-1. NIH/3T3 viability, CellTiter-Glo ATP luminescence, 90 h. inhibition, % at 24.9 µM. hit rate 56% among 5,600;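 active = mean loss of cell viability signal at or above a set limit, and enough replicates individually reaching it; inconclusive = meets only the mean limit or only the replicate share; inactive = meets neither condition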;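 note: 0% = median of neutral control wells and 100% = median of positive control wells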
Numbers without * were called inactive. This is one part of a sample in which hits are shown more often than they occur.

How did C[C@@H]1CCCCO[C@H](CN(C)Cc2ccc(Cl)c(Cl)c2)[C@@H](C)CN([C@@H](C)CO)C(=O)c2cc(NC(=O)Nc3ccc(C(F)(F)F)cc3)ccc2O1 do in these assays?
KDM4C inh: -0.5; T cruzi growth-1: 26.4

Results for C[C@@H]1CCCCO[C@H](CN(C)Cc2ccccc2)[C@H](C)CN([C@@H](C)CO)C(=O)c2cc(NC(=O)NC3CCCCC3)ccc2O1 ?
KDM4C inh: 0.1; T cruzi growth-1: inconclusive; T cruzi growth-2: 100.3*; T cruzi growth-3: 14.7; 3T3 cytotox: 0.6; 3T3 cytotox 2: 100.2*

Results for COc1cccc(S(=O)(=O)N[C@H]2CC[C@@H](CCNC(=O)Cc3ccncc3)O[C@H]2CO)c1 ?
KDM4C inh: 0.7; IDH1 mut inh: -0.2; T cruzi growth-1: 106.2*; T cruzi growth-2: 43.6; T cruzi growth-3: -9.3; 3T3 cytotox: -2.2; 3T3 cytotox 2: -3.8

How did CN(C)CC#Cc1ccc([C@H]2[C@H]3CN(C(=O)Nc4ccccc4F)CCCCN3[C@H]2CO)cc1 do in these assays?
KDM4C inh: 4.6; T cruzi growth-1: 21.2

Results for COc1cccc(C(=O)Nc2ccc3c(c2)OC[C@H](C)N(CCc2ccccc2)C[C@H](C)[C@H](OC)CN(C)C3=O)c1 ?
KDM4C inh: 2.3; IDH1 mut inh: 0.2; T cruzi growth-1: 35.8

How did CC(C)CC#Cc1ccc2c(c1)O[C@H](CN(C)Cc1ccccc1F)[C@H](C)CN([C@H](C)CO)S2(=O)=O do in these assays?
KDM4C inh: -0.9; IDH1 mut inh: 0.1; T cruzi growth-1: inconclusive; T cruzi growth-2: 97.8*; T cruzi growth-3: 112.8*; 3T3 cytotox: -8.7; 3T3 cytotox 2: 105.4*

Results for OCCN(CCO)c1nc(-c2ccccc2)nc2sc(-c3ccccc3)cc12 ?
IDH1 mut inh: -1.1

How did COc1ccccc1C#Cc1ccc2c(c1)O[C@H](CN(C)Cc1cncnc1)[C@@H](C)CN([C@H](C)CO)S2(=O)=O do in these assays?
KDM4C inh: 0.5; T cruzi growth-1: 92.0

What do the screens show for `CNC[C@@H]1Oc2cc(C#Cc3ccccc3OC)ccc2S(=O)(=O)N([C@@H](C)CO)C[C@H]1C`?
KDM4C inh: -3.1; IDH1 mut inh: 0.0; T cruzi growth-1: 105.3*; T cruzi growth-2: 104.5*; T cruzi growth-3: 84.3; 3T3 cytotox: 9.9; 3T3 cytotox 2: 103.9*

How did C[C@H]1CN([C@@H](C)CO)S(=O)(=O)c2ccc(C3=CCCC3)cc2O[C@@H]1CN(C)Cc1cccnc1 do in these assays?
KDM4C inh: 1.9; IDH1 mut inh: 7.0; T cruzi growth-1: 102.9*; T cruzi growth-2: 104.6*; T cruzi growth-3: 103.9*; 3T3 cytotox: 55.5*; 3T3 cytotox 2: 62.8*

Results for Cc1ccc(N(C(C)C(=O)Nc2cccc(Br)c2)S(C)(=O)=O)cc1C (centres undefined) ?
IDH1 mut inh: -0.5

How did CN1c2ccc(-c3ccccc3)cc2[C@@H]2[C@@H](CCN2C(=O)Cc2cccnc2)[C@@H]1CO do in these assays?
KDM4C inh: 0.0; T cruzi growth-1: 106.0*; T cruzi growth-2: 108.8*; T cruzi growth-3: 71.0; 3T3 cytotox: 2.1; 3T3 cytotox 2: 1.4

What do the screens show for `CCC(=O)N1CC[C@H]2[C@H](CO)Nc3ccc(-c4ccc(F)cc4)cc3[C@H]21`?
KDM4C inh: -0.3; T cruzi growth-1: 65.1

Results for C[C@H]1CN([C@@H](C)CO)C(=O)c2c(c3ccccc3n2C)-c2ccccc2CO[C@@H]1CN(C)C ?
KDM4C inh: 0.5; IDH1 mut inh: -0.6; T cruzi growth-1: 40.9

Results for COc1cccc(-c2cc(C#N)c(NC(=O)c3cccc([N+](=O)[O-])c3)o2)c1 ?
IDH1 mut inh: 0.2

What do the screens show for `CN(C)CC#Cc1ccc([C@H]2[C@@H](CO)N3CCCCN(C(=O)Nc4ccc(F)cc4)C[C@H]23)cc1`?
KDM4C inh: 2.4; T cruzi growth-1: 52.8

Results for CO[C@H]1CN(C)C(=O)c2cc(NC(=O)C3CC3)ccc2OC[C@H](C)N(Cc2cc(F)ccc2F)C[C@@H]1C ?
KDM4C inh: -0.9; IDH1 mut inh: -0.3; T cruzi growth-1: 97.2*; T cruzi growth-2: 108.4*; T cruzi growth-3: 24.5; 3T3 cytotox: 20.6; 3T3 cytotox 2: 45.1*

What do the screens show for `Cc1cc(C)nc(NS(=O)(=O)c2ccc(Nc3nc(-c4ccc(O)cc4)cs3)cc2)n1`?
IDH1 mut inh: 1.5

Results for CO[C@@H]1CN(C)C(=O)c2cc(NS(C)(=O)=O)ccc2OC[C@H](C)N(CC2CC2)C[C@@H]1C ?
KDM4C inh: -1.0; IDH1 mut inh: 0.4

Results for C[C@@H]1CN([C@H](C)CO)C(=O)c2cc(NC(=O)Nc3cccc4ccccc34)ccc2O[C@H]1CN(C)Cc1ccc2c(c1)OCO2 ?
KDM4C inh: -2.3; T cruzi growth-1: 94.7

Results for C[C@@H]1CN([C@H](C)CO)C(=O)c2cc(-c3ccc(C(=O)N(C)C)cc3)cnc2O[C@H]1CN(C)C(=O)CN(C)C ?
KDM4C inh: 5.9; IDH1 mut inh: 2.4; T cruzi growth-1: 9.4

What do the screens show for `C[C@H]1CN([C@@H](C)CO)C(=O)c2cccc(NC(=O)c3nc4ccccc4s3)c2O[C@@H]1CN(C)Cc1ccc(C(F)(F)F)cc1`?
KDM4C inh: -1.9; T cruzi growth-1: 94.3

How did O=C(NC1CCCC1)N1CCCCN2[C@H](CO)[C@@H](c3ccc(-c4cccnc4)cc3)[C@@H]2C1 do in these assays?
KDM4C inh: -0.9; T cruzi growth-1: 59.3

What do the screens show for `C/C=C/c1ccc([C@@H]2[C@H](CN(C)S(=O)(=O)c3ccccc3)N[C@@H]2CO)cc1`?
KDM4C inh: 0.6; T cruzi growth-1: 108.1*; T cruzi growth-2: 47.5; T cruzi growth-3: 24.7; 3T3 cytotox: -10.1; 3T3 cytotox 2: 36.9*

Results for Cc1c(Cl)cccc1NC(=O)CN(c1ccc(F)c(Cl)c1)S(C)(=O)=O ?
IDH1 mut inh: -0.2

What do the screens show for `C[C@@H](O)C#Cc1ccc([C@H]2[C@@H](CO)N3CCCCN(C(=O)c4ccncc4)C[C@H]23)cc1`?
KDM4C inh: 0.8; T cruzi growth-1: 16.1

What do the screens show for `CCCNC(=O)N1[C@@H](CO)[C@H](c2ccccc2)[C@@H]1CNC(=O)c1ccccc1`?
KDM4C inh: -1.9; T cruzi growth-1: inconclusive; T cruzi growth-2: 23.1; T cruzi growth-3: -15.3; 3T3 cytotox: 0.0; 3T3 cytotox 2: -3.8
